PfG6PD inh: PfG6PD enzyme inhibitors, primary screen, biochemical, fluorescence intensity, uHTS; glucose-6-phosphate dehydrogenase-6-phosphogluconolactonase (Plasmodium falciparum 3D7); actives 0.78% (n = 350,000); PfGluPho enzyme, NADPH resazurin-diaphorase fluorescence; inhibition, % at 20 µM;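 active = inhibition reaching at least a set limit at 20 µM in the primary screen, cut at about 59% in these data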
L major viab: Leishmania major promastigote growth inhibition, primary screen. Leishmania major promastigotes, resazurin fluorescence viability. inhibition, % at 10 µM. actives 9% (n = 200,000). AID 1063, 2008;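 note: promastigotes grown with compound for 44 hours at 28 °C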
Diaphorase act: compounds boosting diaphorase resazurin reduction – biochemical, uHTS, resorufin fluorescence, counter-screen for diaphorase-coupled primary assays, primary screen; Diaphorase/resazurin coupled assay, 16 min; active compounds read high; 1 = vehicle wells, 0 = NADH-free wells; activation factor at 20 µM; actives 0.005% (n = 190,000); AID 1229, 2008;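 active = diaphorase activity raised at least twofold by the compound at 20 µM; inactive = activation factor below 2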
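System – purified diaphorase enzyme from Clostridium kluyveri · Input – enzyme 0.07 U/mL final · Also added – final NADH 0.114 mM, resazurin 0.1 mM · Measured by – fluorescence of resorufin, 544 nm excitation, 590 nm emission · Timing – 16 min enzyme reaction, ambient temperature · Measure – resorufin increase flagging diaphorase activators or reducers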
Diaphorase inh: diaphorase inhibitors and chemical oxidizers, primary screen, counter-screen for diaphorase-coupled primary assays, biochemical, uHTS, resorufin fluorescence | diaphorase resazurin-to-resorufin fluorescence, NADH, 16 min; bacterial (C. kluyveri) enzyme, not human | inhibition, % at 20 µM | actives 0.69% (n = 190,000);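 active = primary screen inhibition at 20 µM above a set limit, cut at about 50% in these data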
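System: Diaphorase enzyme from Clostridium kluyveri | Amount: Enzyme working solution with 0.14 U/mL diaphorase | Benchmarks: No-NADH positive control and DMSO neutral control | Signal: Fluorescence of resorufin formed from resazurin, Ex 544/Em 590 nm | Schedule: 16-min room-temperature incubation before reading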
G6PDH counter: L. mesenteroides G6PDH inhibitors, counter-screen for G6PDH-coupled screening assays, biochemical, Leuconostoc mesenteroides enzyme; inhibition, % at 5 µM; Purified L. mesenteroides G6PDH, diaphorase/resazurin coupled fluorescence, 45 min; AID 1020, 2008; actives 0.12% (n = 200,000); glucose-6-phosphate dehydrogenase [Leuconostoc mesenteroides]
DTT redox prof: compounds producing H2O2 with reducing agent – biochemical, NIH compound library profiling, artefact control for MLSCN library redox annotation, primary screen. DTT-dependent redox cycling H2O2, phenol red/HRP absorbance; 100% = 100 µM peroxide control, 0% = buffer. activation, % at 10 µM. actives 0.03% (n = 200,000);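 active = activation of at least 50% relative to the plate's high and low controls in the primary single-dose screen; inactive = activation below 50%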;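 note: compound incubated with DTT at 0.8 mM final as the reducing agent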
Of the large screens only hits and unclear results are named; the others gave an inactive call. The entries come from a sample that favours hits as a whole. Cut-off read from the data, not from the text of the source, unless noted: active = inhibition above about 50%; inactive = the rest.

Cc1ccc(O)c(/C=N/NC(=O)C2=NNC(c3ccccc3)(c3ccccc3)C2)c1	L major viab 100.0 (no result: PfG6PD inh)
CN(C)S(=O)(=O)n1cnc([C@@H]2[C@H]3C(=O)OC[C@@H]3C[C@@]23N=CN(Cc2ccccc2)C3=O)c1	none (no result: L major viab, Diaphorase act, Diaphorase inh, G6PDH counter, DTT redox prof)
Cc1ccccc1NC(=O)c1cccc(Cn2cc(Br)c([N+](=O)[O-])n2)c1	none
O=C(COC(=O)c1cccc(S(=O)(=O)NCc2ccccc2)c1)c1ccccc1	none
CCNC(=O)/C(C#N)=C/c1c(N2CCN(Cc3ccc4c(c3)OCO4)CC2)nc2c(C)cccn2c1=O	L major viab 55
Cc1ccc(N/C(N)=N/c2nc(C)cc(N3CCCCC3)n2)c(C)c1	L major viab 100
O=C(CSc1nc(-c2ccccc2)cs1)NCCCN1CCCC1=O	none (no result: L major viab, Diaphorase act, Diaphorase inh, G6PDH counter, DTT redox prof)
CCCCCC(=O)OCc1ccc(C2=CC(=O)CC(C)(C)C2=O)cc1	none (no result: L major viab, Diaphorase act, Diaphorase inh, G6PDH counter, DTT redox prof)
CCc1ccccc1OCC(=O)Nc1nc(-c2cccnc2)cs1	L major viab 81
Cn1c(-c2ccc(F)cc2)cnc1NCc1cccc(F)c1	L major viab 77.8
Cc1csc(NC(=O)CSc2nnc(NC(=O)COc3ccccc3)s2)n1	L major viab 51
Cc1cccc(C)c1-n1nnnc1C(C)(C)N1CCN(N=O)CC1	none (no result: L major viab, Diaphorase act, Diaphorase inh, G6PDH counter, DTT redox prof)
CSc1cccc(NC(=O)C(C)C)c1	none
CCOc1ccc(-c2nc(C#N)c(NCc3ccc4c(c3)OCO4)o2)cc1	none
COCCCNCCCCOc1ccc(Br)cc1C	L major viab 99
COc1ccc2nc(NC(=O)c3cccnc3SC)sc2c1	L major viab 80.7
Cc1ccc(C)c(NS(=O)(=O)c2cc(C(=O)NCc3ccncc3)ccc2C)c1	none (no result: L major viab, Diaphorase act, Diaphorase inh, G6PDH counter, DTT redox prof)
CCOC(=O)Cn1c(CN(Cc2ccccc2)Cc2ccccc2)nc2c1c(=O)n(C)c(=O)n2C	none
COc1ccc(Cl)cc1NC(=O)CCNC(=O)OCc1ccccc1	none
CCN(CC)CCCN1C(=O)CSC1c1ccc2c(c1)OCO2 (stereo not given)	none
Cc1cccc(N2CCN(Cc3cnc(Cl)s3)CC2C)c1 (stereo not given)	L major viab 78
CN(Cc1ccccc1F)c1ccc(S(=O)(=O)N2CCCC2)cn1	L major viab 98
CCCCC(=O)C1CCN(Cc2ccccc2)CC1	L major viab 67
COc1ccc(C(=O)C(CN2CCOCC2)c2ccccc2)cc1 (stereo not given)	L major viab 101
Cc1cc(C)cc(NC(=O)CSc2ncc(S(=O)(=O)c3ccccc3)c(=O)[nH]2)c1	L major viab 52.8 (no result: PfG6PD inh)
Cc1ccccc1OCCNC(=O)c1ccccc1Sc1ccccc1C#N	none
COc1ccc(C(=O)N(c2ccc(OC)cc2)S(=O)(=O)c2cccs2)cc1	L major viab 77
CCCCCc1ccc(S(=O)(=O)NCCc2ccncc2)cc1	L major viab 77.8
CCn1c(SCC(=O)NC(=O)Nc2ccc3c(c2)OCCO3)nnc1-c1cccs1	none
Cc1cccc(NS(=O)(=O)c2ccc3[nH]c(=O)oc3c2)c1C	none (no result: L major viab, Diaphorase act, Diaphorase inh, G6PDH counter, DTT redox prof)
CCC(=O)c1ccc(OCC(=O)Nc2nc(-c3cccnc3)cs2)cc1	none (no result: L major viab, Diaphorase act, Diaphorase inh, G6PDH counter, DTT redox prof)
Cc1cc(C)nc(-n2nc(C)cc2NC(=O)c2cccc(S(=O)(=O)N3CCCCC3)c2)n1	L major viab 72 (no result: PfG6PD inh)
COC(=O)C1=C(C)N(C)C(C)=C(C(=O)OC)C1c1ccncc1	none
Cc1ccc(S(=O)(=O)NCC(=O)Nc2cccnc2)cc1C	none (no result: L major viab, Diaphorase act, Diaphorase inh, G6PDH counter, DTT redox prof)
O=C/C(=C\Nc1ccccn1)c1nc2ccccc2o1	L major viab 73.0
O=C(CO/N=C/c1ccc2c(c1)OCO2)Nc1cccc(Br)c1	none
COc1cc(/C=N/NC(=S)Nc2cccc(Cl)c2C)ccc1OCC(=O)N1CC(C)OC(C)C1 (stereo not given)	Diaphorase inh 54
CCC(C)NC(=O)C1CCC(CNS(=O)(=O)c2cccc3nsnc23)CC1 (stereo not given)	none (no result: L major viab, Diaphorase act, Diaphorase inh, G6PDH counter, DTT redox prof)
COc1cc2c(cc1NC(=O)CN(C)Cc1ccc(OC)c(OC)c1)oc1ccccc12	none
Cc1ccc(NC(=O)CN2C(=O)NC(C)(c3ccc(Cl)cc3)C2=O)cc1S(=O)(=O)N1CCOCC1 (stereo not given)	L major viab 56.1
CN(c1ccc(OCC(=O)Nc2nc(-c3ccccc3)cs2)cc1)S(=O)(=O)c1ccc(F)cc1	L major viab 97
Cc1ccc(C(=O)N/N=C/c2ccc(-c3ccccc3[N+](=O)[O-])o2)cn1	L major viab 72
COc1ccc(CCN2CC(C#N)=C3c4cc(OC)c(OC)cc4CCN3C2)cc1OC	L major viab 94.8
Cc1ccc(/C(N)=N/OC(=O)N2CCOCC2)cc1	none
CN1CCN(c2ncnc3c2c(-c2ccccc2)cn3-c2ccc(F)cc2)CC1	L major viab 58
CC1CC(=O)C2=C(C1)Nc1ccccc1SC2c1ccc(F)cc1 (stereo not given)	L major viab 68
CCC(C)NCCOCCOc1ccc(C)cc1Br (stereo not given)	L major viab 90
Cc1ccc(CNCc2cc(Cl)ccc2O)cc1	none (no result: L major viab, Diaphorase act, Diaphorase inh, G6PDH counter, DTT redox prof)
CCOC(=O)N1CCN(c2cc(N3CCN(CC)CC3)c(F)cc2[N+](=O)[O-])CC1C (stereo not given)	L major viab 100
COc1ccc(NC(=O)c2ccc(NC(=O)C(C)C)cc2)c([N+](=O)[O-])c1	none
COCCCn1c(=O)c2ccccc2c2ccccc2c1=O	none
Cc1ccc(C)c(S(=O)(=O)N(C(=O)c2ccncc2)c2ccc(OC(=O)c3ccncc3)cc2)c1	none
OCCSc1nc(-c2ccccc2)nc2ccc(F)cc12	none
CCO[C@@H]1OC(C(=O)N2CCN(C)CC2)=C[C@H](c2ccc(C(F)(F)F)cc2)[C@H]1CCCO	none
c1ccc(C(CN2CCOCC2)c2ccccc2)cc1	none
O=C(Nc1nc(-c2ccccc2)cs1)C1CCCCN1S(=O)(=O)c1ccc(Cl)cc1 (stereo not given)	L major viab 100
CC(=O)Nc1ccc(NC(=O)CS(=O)(=O)c2cn(CC(=O)N3CCCC3)c3ccccc23)cc1	none (no result: L major viab, Diaphorase act, Diaphorase inh, G6PDH counter, DTT redox prof)
CN1C(=O)CC(Nc2cccc3cccc(N)c23)C1=O (stereo not given)	PfG6PD inh 64, Diaphorase inh 67

From PubChem
